Data: ChEMBL document CHEMBL4715860 (J Med Chem, 2020)

Experiments:
[1] = target: Phosphatidylinositol 3-kinase catalytic subunit type 3 (Homo sapiens, UniProt Q8NEB9); assay: Binding affinity to wild-type human partial length VPS34 (S282 to H879 residues) expressed in HEK293 cells measured after 1 hr by Kinomescan method; type: cell-based
Outline: (§1)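 Compound given as an 11-point threefold series from 30 μM, in technical duplicate. Kd from a Hill fit with slope fixed at −1.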

[2] = Inhibition of mTOR2 in human A2058 cells assessed as reduction in PKB/Akt phosphorylation at Ser473 incubated for 1 hr by Western blot analysis; type: cell-based; settings: A2058, 1 h
Outline: (§2)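 A2058 cells grown 24 h at 37 °C, then exposed to inhibitor or DMSO for 1 h. Cells were PFA-fixed and stained for pPKB Ser473 or pS6 Ser235/236 by in-cell western with IR-dye secondary antibodies. Signal normalized to tubulin and to DMSO. IC50 from a 7-point (triplicate) or 11-point (duplicate) 1:2 series.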

[3] = target: Phosphatidylinositol 4,5-bisphosphate 3-kinase catalytic subunit alpha isoform (Homo sapiens, UniProt P42336); assay: Binding affinity to wild-type human partial length PIK3CA (R108 to N1068 residues) expressed in HEK293 cells measured after 1 hr by Kinomescan method; type: cell-based; outline: as §1
Chain of Phosphatidylinositol 4,5-bisphosphate 3-kinase catalytic subunit alpha isoform (P42336 whole entry, the tested form may be a part, canonical isoform): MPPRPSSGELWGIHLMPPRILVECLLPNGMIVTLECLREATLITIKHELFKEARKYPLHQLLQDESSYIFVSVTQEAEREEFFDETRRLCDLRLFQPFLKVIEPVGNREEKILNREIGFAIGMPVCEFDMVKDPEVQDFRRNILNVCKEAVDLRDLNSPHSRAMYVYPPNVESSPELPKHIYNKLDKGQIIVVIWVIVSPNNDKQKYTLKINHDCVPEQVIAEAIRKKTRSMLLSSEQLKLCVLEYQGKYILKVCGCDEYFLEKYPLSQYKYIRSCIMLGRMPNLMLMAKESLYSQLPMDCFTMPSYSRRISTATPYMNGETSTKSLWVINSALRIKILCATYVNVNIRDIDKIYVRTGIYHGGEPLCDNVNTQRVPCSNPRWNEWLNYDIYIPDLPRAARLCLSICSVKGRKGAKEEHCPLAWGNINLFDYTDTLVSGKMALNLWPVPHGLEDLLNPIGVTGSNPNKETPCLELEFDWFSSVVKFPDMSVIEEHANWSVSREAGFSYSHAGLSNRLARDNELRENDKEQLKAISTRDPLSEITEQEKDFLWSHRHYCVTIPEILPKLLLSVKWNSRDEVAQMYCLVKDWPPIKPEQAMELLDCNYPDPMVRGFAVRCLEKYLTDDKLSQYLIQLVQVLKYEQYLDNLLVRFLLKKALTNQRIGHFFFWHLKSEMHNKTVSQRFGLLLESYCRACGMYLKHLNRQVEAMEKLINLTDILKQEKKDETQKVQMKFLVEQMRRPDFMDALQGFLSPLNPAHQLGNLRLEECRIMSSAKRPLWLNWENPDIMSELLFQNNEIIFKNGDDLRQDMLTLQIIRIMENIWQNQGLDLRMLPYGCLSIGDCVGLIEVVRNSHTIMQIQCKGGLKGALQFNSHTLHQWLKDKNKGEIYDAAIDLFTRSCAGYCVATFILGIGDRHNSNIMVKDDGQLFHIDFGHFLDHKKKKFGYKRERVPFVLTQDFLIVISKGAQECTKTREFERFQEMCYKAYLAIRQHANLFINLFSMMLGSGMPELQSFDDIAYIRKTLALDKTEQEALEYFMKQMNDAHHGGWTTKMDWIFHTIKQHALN

[4] = target: T1, Phosphatidylinositol 4,5-bisphosphate 3-kinase catalytic subunit delta isoform (Homo sapiens, UniProt O00329); assay: Binding affinity to wild-type human partial length PIK3CD (R108 to Q1044 residues) expressed in HEK293 cells measured after 1 hr by Kinomescan method; type: cell-based; outline: as §1
T1 sequence (O00329 whole entry): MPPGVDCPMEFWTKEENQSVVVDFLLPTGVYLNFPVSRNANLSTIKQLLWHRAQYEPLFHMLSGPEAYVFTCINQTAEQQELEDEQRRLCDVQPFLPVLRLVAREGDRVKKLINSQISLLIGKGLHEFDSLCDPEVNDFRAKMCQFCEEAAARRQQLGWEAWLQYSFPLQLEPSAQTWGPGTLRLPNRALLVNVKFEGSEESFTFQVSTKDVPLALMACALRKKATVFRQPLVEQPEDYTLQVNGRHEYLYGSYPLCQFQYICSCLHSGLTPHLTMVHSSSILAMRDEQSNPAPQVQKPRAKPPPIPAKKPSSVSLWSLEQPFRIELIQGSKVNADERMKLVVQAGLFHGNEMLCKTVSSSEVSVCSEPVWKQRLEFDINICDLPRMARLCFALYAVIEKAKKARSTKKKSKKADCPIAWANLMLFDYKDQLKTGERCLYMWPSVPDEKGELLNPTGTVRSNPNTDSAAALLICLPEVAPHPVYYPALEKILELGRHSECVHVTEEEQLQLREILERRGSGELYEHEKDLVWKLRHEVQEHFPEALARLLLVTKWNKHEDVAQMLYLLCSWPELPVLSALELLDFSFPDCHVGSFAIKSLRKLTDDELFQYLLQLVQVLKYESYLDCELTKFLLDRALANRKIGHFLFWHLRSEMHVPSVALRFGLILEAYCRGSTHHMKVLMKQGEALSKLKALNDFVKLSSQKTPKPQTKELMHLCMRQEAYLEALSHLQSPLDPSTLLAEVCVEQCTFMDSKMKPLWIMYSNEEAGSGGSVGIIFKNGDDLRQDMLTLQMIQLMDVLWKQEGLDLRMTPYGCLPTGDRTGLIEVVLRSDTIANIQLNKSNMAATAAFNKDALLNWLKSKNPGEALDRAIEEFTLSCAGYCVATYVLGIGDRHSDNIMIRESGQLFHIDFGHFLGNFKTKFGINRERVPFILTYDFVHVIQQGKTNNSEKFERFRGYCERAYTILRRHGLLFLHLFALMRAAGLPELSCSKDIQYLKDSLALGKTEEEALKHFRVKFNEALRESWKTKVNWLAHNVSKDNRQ

CYP1A2 = target: T2, CYP1A2 (Homo sapiens, UniProt P05177); assay: Drug metabolism assessed as human recombinant CYP1A2 expressed in baculovirus infected insect cells-mediated metabolism by measuring parent compound remaining at 1 uM incubated for 60 mins in presence of NADPH regenerating system by UHPLC based LC-MS analysis; type: ADME; settings: read-out: Stabilty
T2 sequence (P05177 whole entry): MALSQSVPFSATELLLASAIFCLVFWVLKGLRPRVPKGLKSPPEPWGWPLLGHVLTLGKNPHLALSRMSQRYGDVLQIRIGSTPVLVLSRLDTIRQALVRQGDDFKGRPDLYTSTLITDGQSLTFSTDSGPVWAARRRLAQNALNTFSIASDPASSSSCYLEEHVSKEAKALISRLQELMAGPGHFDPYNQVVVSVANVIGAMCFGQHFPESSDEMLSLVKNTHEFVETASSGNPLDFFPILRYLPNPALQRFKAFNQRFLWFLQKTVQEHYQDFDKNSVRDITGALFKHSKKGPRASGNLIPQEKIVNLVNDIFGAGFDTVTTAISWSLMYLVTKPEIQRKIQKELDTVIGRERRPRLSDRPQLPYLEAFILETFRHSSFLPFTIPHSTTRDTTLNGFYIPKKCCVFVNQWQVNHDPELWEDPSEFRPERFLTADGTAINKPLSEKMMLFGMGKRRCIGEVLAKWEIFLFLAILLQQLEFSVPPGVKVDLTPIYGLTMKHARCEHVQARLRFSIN

[5] = target: T3, Serine/threonine-protein kinase mTOR (Homo sapiens, UniProt P42345); assay: Inhibition of alexa fluor 647-labeled kinase tracer 314 binding to recombinant human N-terminal GST-tagged mTOR (1360 to 2549 residues) expressed in baculovirus expression system measured after 60 mins by TR-FRET based LanthaScreen Eu kinase binding assay
[6] = Substrate activity at human P-glycoprotein stably expressed in MDCK cells at 1 uM measured after 5 to 20 mins by UPLC-MS/MS analysis; type: ADME, cell-based; settings: time 5-20 min
Outline: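 CRISPR canine-MDR1-knockout MDCKII cells stably expressing human MDR1, with the knockout parent line as control. Cells grown 5 days on TransWell filters and preincubated in HBSS 30 min at 37 °C. Compound at 1 μM added apical or basolateral. Receiver sampled at 5, 10 and 20 min; UPLC-MS/MS.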

[7] = Inhibition of mTORC1 in human A2058 cells assessed as reduction in RPS6 phosphorylation at S235/236 residue incubated for 1 hrs by Western blot analysis; type: cell-based; settings: A2058, 1 h; outline: as §2
[8] = target: Phosphatidylinositol 4,5-bisphosphate 3-kinase catalytic subunit beta isoform (Homo sapiens, UniProt P42338); assay: Binding affinity to wild-type human partial length PIK3CB (P118 to S1070 residues) expressed in HEK293 cells measured after 1 hr by Kinomescan method; type: cell-based; outline: as §1
Chain of Phosphatidylinositol 4,5-bisphosphate 3-kinase catalytic subunit beta isoform (P42338 whole entry, the tested form may be a part, canonical isoform): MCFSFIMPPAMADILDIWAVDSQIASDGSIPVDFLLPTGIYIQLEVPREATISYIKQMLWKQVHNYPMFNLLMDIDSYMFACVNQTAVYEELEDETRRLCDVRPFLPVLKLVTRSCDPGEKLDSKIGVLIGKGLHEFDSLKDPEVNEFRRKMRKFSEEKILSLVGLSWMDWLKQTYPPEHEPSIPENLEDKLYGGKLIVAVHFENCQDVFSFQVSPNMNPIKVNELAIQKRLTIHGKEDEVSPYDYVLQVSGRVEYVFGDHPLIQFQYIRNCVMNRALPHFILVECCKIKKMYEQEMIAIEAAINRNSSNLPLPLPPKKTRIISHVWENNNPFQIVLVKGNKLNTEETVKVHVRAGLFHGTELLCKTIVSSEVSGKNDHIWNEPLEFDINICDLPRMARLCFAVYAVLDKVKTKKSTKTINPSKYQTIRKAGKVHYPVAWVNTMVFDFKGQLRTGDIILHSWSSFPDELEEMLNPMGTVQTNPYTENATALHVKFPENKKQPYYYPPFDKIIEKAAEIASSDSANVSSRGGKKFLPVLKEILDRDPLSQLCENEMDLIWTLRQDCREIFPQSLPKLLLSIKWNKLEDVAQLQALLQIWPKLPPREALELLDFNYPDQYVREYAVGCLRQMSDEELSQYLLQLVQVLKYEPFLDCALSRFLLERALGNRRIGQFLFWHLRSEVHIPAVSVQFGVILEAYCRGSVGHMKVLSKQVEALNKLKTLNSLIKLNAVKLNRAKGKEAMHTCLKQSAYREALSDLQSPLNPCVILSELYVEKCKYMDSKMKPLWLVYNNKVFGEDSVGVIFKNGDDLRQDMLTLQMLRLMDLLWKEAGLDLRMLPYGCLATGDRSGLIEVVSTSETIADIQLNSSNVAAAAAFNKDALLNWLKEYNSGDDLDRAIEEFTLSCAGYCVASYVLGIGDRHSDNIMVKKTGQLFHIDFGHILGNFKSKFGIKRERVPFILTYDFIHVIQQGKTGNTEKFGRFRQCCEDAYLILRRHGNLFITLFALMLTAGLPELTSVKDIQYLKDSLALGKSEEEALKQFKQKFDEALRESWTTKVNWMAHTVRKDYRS

[9] = target: Phosphatidylinositol 4-kinase beta (Homo sapiens, UniProt Q9UBF8); assay: Binding affinity to wild-type human full length PIK4CB (M1 to M828 residues) expressed in HEK293 cells measured after 1 hr by Kinomescan method; type: cell-based; outline: as §1
Chain of Phosphatidylinositol 4-kinase beta (Q9UBF8 whole entry, the tested form may be a part): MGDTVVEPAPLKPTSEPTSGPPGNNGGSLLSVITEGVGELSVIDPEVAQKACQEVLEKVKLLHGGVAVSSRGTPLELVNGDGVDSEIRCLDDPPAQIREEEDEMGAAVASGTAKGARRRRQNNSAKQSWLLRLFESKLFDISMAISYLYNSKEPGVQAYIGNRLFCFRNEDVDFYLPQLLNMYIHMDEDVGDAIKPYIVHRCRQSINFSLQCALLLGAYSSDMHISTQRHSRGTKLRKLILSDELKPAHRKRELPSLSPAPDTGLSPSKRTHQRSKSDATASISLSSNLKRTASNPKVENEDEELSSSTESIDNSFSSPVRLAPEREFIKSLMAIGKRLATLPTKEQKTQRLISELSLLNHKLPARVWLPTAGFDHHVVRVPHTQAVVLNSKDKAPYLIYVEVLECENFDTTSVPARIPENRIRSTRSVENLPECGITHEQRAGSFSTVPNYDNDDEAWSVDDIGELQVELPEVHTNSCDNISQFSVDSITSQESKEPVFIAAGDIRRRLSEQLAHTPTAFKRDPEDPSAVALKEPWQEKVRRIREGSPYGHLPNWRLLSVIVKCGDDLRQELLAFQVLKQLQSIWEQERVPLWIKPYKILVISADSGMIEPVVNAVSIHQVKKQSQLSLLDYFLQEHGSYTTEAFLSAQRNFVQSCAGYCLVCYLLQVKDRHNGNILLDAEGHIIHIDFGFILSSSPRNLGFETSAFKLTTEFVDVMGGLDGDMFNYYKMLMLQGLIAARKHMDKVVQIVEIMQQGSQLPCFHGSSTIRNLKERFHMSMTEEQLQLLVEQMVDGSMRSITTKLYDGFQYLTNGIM

[10] = target: T3, Serine/threonine-protein kinase mTOR; assay: Binding affinity to wild-type human partial length MTOR (L1382 to W2549 residues) expressed in HEK293 cells measured after 1 hr by Kinomescan method; type: cell-based; outline: as §1

Chain of Phosphatidylinositol 3-kinase catalytic subunit type 3 (Q8NEB9 whole entry, the tested form may be a part): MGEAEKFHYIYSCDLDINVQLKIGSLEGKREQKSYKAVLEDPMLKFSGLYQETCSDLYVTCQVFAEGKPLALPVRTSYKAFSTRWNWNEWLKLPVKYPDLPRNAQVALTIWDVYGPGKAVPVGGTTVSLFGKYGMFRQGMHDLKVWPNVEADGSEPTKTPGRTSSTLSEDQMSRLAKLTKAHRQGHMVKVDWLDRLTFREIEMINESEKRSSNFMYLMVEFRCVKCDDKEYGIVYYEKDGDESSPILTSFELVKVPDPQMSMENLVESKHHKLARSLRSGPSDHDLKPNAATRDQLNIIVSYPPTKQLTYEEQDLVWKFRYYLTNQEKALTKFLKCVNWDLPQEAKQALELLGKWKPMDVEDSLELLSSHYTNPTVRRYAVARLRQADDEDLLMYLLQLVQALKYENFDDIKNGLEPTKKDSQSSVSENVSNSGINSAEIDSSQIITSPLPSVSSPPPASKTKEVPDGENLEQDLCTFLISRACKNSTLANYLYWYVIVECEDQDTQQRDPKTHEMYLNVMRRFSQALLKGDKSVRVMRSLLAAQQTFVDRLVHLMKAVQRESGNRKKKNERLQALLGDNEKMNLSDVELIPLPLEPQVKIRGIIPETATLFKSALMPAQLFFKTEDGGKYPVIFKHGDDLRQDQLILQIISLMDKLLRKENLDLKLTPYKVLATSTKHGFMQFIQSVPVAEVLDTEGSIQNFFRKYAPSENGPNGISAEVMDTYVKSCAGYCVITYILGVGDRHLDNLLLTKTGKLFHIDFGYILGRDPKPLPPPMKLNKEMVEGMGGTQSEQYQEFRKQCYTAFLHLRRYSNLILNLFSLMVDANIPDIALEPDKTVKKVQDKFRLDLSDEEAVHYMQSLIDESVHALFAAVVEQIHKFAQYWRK

Structure (SMILES) | Kd [1] [nM] | IC50 [2] [nM] | Kd [3] [nM] | Kd [4] [nM] | remaining at 1 h, 1 µM (CYP1A2) [%] | Ki [5] [nM] | Activity [6] | IC50 [7] [nM] | Kd [8] [nM] | Kd [9] [nM] | Kd [10] [nM]
C[C@@H]1COCCN1c1nc(-c2cnc(N)cc2C(F)F)nc(N2CCOCC2(C)C)n1 | 28 | 191 | 81 | 2450 | 101 | 4.7 | Not Active | 61 | 1350 | > 30000 | 0.88
C[C@@H]1COCCN1c1nc(-c2cnc(N)cc2C(F)F)nc(N2[C@H](C)COC[C@@H]2C)n1 | 65 | 96 | 110 | 3500 | 98.5 | 3.6 | Not Active | 71 | 1450 | > 30000 | 0.67
